KCNK9 block: human KCNK9 channel inhibition; actives 1.2% (n = 310,000); Q9NPC2; HEK293 KCNK9, FluxOR thallium flux fluorescence; active compounds read low; B-score at 10 µM;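 active means ratio B-score over 3 SD below the library mean, with starting fluorescence within 5 SD of its mean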;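 further: negative B-score means less thallium flux so channel inhibition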
Target sequence (Q9NPC2 whole entry, looked up): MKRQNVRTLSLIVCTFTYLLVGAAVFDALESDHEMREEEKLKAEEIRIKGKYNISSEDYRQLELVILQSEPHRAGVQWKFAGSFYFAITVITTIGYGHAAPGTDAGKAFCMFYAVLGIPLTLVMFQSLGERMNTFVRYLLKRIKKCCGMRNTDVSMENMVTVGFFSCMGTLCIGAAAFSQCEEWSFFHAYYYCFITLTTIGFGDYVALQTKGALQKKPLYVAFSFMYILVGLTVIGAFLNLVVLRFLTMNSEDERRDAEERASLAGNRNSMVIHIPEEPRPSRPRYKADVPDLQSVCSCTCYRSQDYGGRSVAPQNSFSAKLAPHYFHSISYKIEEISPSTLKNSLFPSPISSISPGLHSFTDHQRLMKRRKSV
KCNQ1 block: inhibitors of human KCNQ1 potassium channel; CHO-K1 KCNQ1, FluxOR thallium flux fluorescence; active compounds read high; AID 2642; actives 1.3% (n = 310,000); B-score at 10 µM; P51787;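 active means compounds whose thallium flux B-score, printed positive for inhibition, exceeds three library SD while starting fluorescence stays within three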;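 further: channel opened by potassium depolarization with thallium stimulus after 20 min compound exposure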
KCNQ1 act: human KCNQ1 channel potentiation or activation; CHO-K1 KCNQ1, thallium flux FluxOR fluorescence; active compounds read high; B-score at 10 µM; actives 0.35% (n = 310,000); AID 2648;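 active means fluorescence ratio B-score, a plate-corrected score, at least three library SD, with initial intensity B-score within 5 SD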
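Test system: CHO-K1 cells stably expressing KCNQ1 / Medium: assay buffer / Also added: depolarizing K+/Tl+ stimulus, K2SO4 and Tl2SO4 each 12.5 mM in 5x stock / Incubation: 90 min dye loading and 20 min compound exposure, both at room temperature / Signal: thallium influx via FluxOR fluorescence, kinetic imaging / Evaluation: B score of baseline-normalized fluorescence ratio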
KCNK3 inh: human KCNK3 channel inhibition, primary screen | CHO-KCNK3 thallium flux, FluxOR fluorescence; active compounds read low | B-score at 10 µM | actives 0.84% (n = 340,000) | AID 602410;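 active means B-score under library mean minus 4 SD, starting fluorescence ratio at most library mean plus 5 SD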;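 further: more negative B-score means stronger inhibition of thallium flux through KCNK3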
hERG protect: compounds protecting human hERG from proarrhythmic drug block; AID 1511; CHO-hERG, FluxOR thallium flux, dofetilide IC70 present; actives 0.51% (n = 310,000); activation (rescue from dofetilide block), less the hit threshold, % at 10 µM; Q12809;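 active means activation above the mean of controls blocked by dofetilide plus 5 SD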;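 further: thallium influx through hERG after potassium depolarization seen as dye fluorescence rise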
Kir21 block: Kir2.1 (mouse) channel inhibition; actives 0.85% (n = 310,000); P35561; HEK293-Kir2.1, FluxOR thallium flux fluorescence; active compounds read low; B-score at 10 µM;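 active means fluorescence ratio B-score at or below minus 3 SD of library scores, with starting-brightness B-score within 2 SD, cut at about -4.2 in these data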;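 further: channel flux triggered by added potassium and thallium sulfate stimulus; B-score of peak minus minimum fluorescence over baseline after thallium stimulus; more negative B-score means stronger Kir2.1 block with less thallium influx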
KCNK3 inh conf: human KCNK3 channel inhibition, confirmation assay. shares compounds with KCNK3 inh. CHO-KCNK3 thallium flux, FluxOR fluorescence; 0% buffer, 100% carvedilol maximal block. ratio percent of control, % at 10 µM. actives 99% (n = 2,400);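 active means ratio percent of control, averaged over triplicates, above buffer control mean plus 5 SD, cut at about 64% in these data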;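 further: ratio is the fluorescence rise from min to max over baseline after thallium stimulus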
KCNK3 uninduced: counter-screen for KCNK3 inhibitors: effect in non-induced cells; shares compounds with KCNK3 inh; non-induced KCNK3 parental cells, FluxOR thallium flux; active compounds read low; thallium flux ratio (lower = more inhibition) at 10 µM; actives 40% (n = 2,400); AID 651747;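 active means thallium flux ratio, averaged over three wells, more than 5 SD below the buffer control mean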;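 further: host cells are CHO cells without KCNK3 induction; ratio is peak minus trough fluorescence over baseline then normalized to buffer controls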
* hit, by the source's call; i = inactive; · = not tested or not shown. This is a sample that favours compounds with a hit; in the whole collection about 3.8% have one here.

SMILES | KCNK9 block | KCNQ1 block | KCNQ1 act | KCNK3 inh | hERG protect | Kir21 block | KCNK3 inh conf | KCNK3 uninduced
CC[C@H](C)[C@@H](CNC)NC[C@@H](Cc1ccc(O)cc1)NCC(C)(C)C | i | i | i | i | -10.4 | 0.63 | · | ·
COC(=O)CSc1nnc2n(C3CCCCC3)c(=O)c3c4c(sc3n12)CCCC4 | i | i | i | -9.52* | -10.5 | -0.51 | 96.0* | 0.153*
O=C(CSc1nnc2scc(-c3ccccc3)n12)c1ccc2c(c1)OCCO2 | i | i | i | i | -6.2 | -0.53 | · | ·
CC(=O)Nc1ccc(S(=O)(=O)N2CCN(c3nc4ccccc4n3CC(C)C)CC2)cc1 | i | i | i | i | -12.8 | -1.34 | · | ·
COc1cc(Cl)c(C)cc1NC(=O)CN(C)Cc1cccc(OC)c1OC | i | i | i | -12.9* | -8.3 | -2.87 | 98.7* | i
O=C(NCCCSc1ccccc1)c1cc(Br)ccc1O | i | i | i | -8.76* | -15.4 | -0.73 | 151.0* | 0.117*
CSCCC(NC(=O)c1cc(S(=O)(=O)N2CCOCC2)ccc1F)c1nc2ccccc2[nH]1 (centres undefined) | · | · | · | i | · | · | · | ·
O=C(NCCc1ccccc1)c1ccc2c(=O)[nH]c3c(C(=O)NCC4CCCO4)sc(=S)n3c2c1 (centres undefined) | i | 8* | i | -11.9* | -38.6 | 0.28 | 118.3* | i
COc1ccc(-c2cc(=O)c(C(=O)c3ccc(C)cc3)n[nH]2)cc1 | i | i | i | i | -4.7 | -0.97 | · | ·
CCOc1ccccc1N1CCN(C(=S)NCc2ccc(Cl)cc2)CC1 | i | i | i | -9.04* | -12.1 | -0.05 | 119.3* | i
Cc1cc(NC(=O)CSc2nnc(-c3ccncc3)n2C)n(-c2ccccc2)n1 | i | i | i | i | -9.0 | -0.36 | · | ·
CCNc1nc(NCC)nc(N(C)/N=C/c2ccco2)n1 | i | i | i | i | -1.8 | 1.07 | · | ·
Cc1noc(C)c1S(=O)(=O)Nc1ccc(C(=O)N2CCc3ccccc3C2)cc1 | i | i | i | -9.14* | -6.1 | 0.22 | 59.7* | i
Cc1ccc(-n2nc3ccc(N)cc3n2)cc1Cl | i | i | i | i | -1.7 | -0.1 | · | ·
CCOC(=O)c1cc2c(=O)n3ccccc3nc2n(Cc2ccco2)c1=NC(=O)c1ccccc1OCC | i | i | i | -8.82* | -11.8 | -2.8 | 91.3* | i
CCOC(=O)c1ccc(NC2c3ccccc3C(=O)N2c2cccnc2)cc1 (centres undefined) | i | i | i | -9.71* | -11.7 | -2.14 | 112.0* | i
Cc1cc2nccc(-c3ccc(Cl)cc3Cl)n2n1 | i | i | i | i | 3.7 | -0.14 | · | ·
CC(C)(C)c1ccc(OCC(=O)N/N=C/C2CC=CCC2)cc1 (centres undefined) | -7.24* | i | i | -9.96* | -5.4 | 1.2 | 96.0* | i
CN1CCN(C(=O)C2=C[C@H](c3csc4ccccc34)C[C@H](OCCCCO)O2)CC1 | i | i | i | i | -4.4 | 2.06 | · | ·
Cc1ccc(OCC(=O)NNC(=O)c2ccccc2OCc2c(C)noc2C)cc1 | i | i | i | -8.72* | -12.5 | 0.02 | 94.3* | i
Cc1cc([N+](=O)[O-])ccc1-c1ccc(/C=N/NC(=O)c2ccc(Br)o2)o1 | i | i | i | -9.4* | -0.6 | -1.41 | 104.7* | i
CC(C)(C)OC(=O)NCCCCCc1nnc(SCC(=O)Nc2cccc(Cl)c2)o1 | i | i | i | -9.25* | -17.1 | -1.32 | 116.7* | 0.152*
O=c1cc(-c2cccs2)oc2ccc(Cl)cc12 | i | i | i | i | -15.1 | 2.04 | · | ·
CN(CC(=O)Nc1ncn[nH]1)S(=O)(=O)c1ccc(Br)cc1 | i | i | i | i | -6.5 | 0.61 | · | ·
COc1ccc(-c2csc3ncnc(N4CCN(c5ccccc5[N+](=O)[O-])CC4)c23)cc1 | i | 8* | i | -8.74* | -16.2 | 0.65 | 96.7* | i
SMILES | KCNK9 block | KCNQ1 block | KCNQ1 act | KCNK3 inh | hERG protect | Kir21 block | KCNK3 inh conf | KCNK3 uninduced
O=C(NCCC1=CCCCC1)C1CCN(S(=O)(=O)c2ccc(Br)s2)CC1 | i | i | i | i | -5.9 | 0.23 | · | ·
CN(C)NC1=CC(=[N+]2CCCC2)CC(C)(C)C1 | i | i | i | i | -12.1 | 0.42 | · | ·
Cc1ccc(C)c(N2CCN(C(=O)CCC(=O)N3CCOc4ccc(Cl)cc43)CC2)c1 | i | i | i | -10* | -4.8 | -1.07 | 122.0* | 0.147*
Cc1cccc(C)c1NC(=O)c1sccc1SCC#N | i | i | i | i | -4.9 | -0.3 | · | ·
Cc1ccc(C)c(N2CCN(S(=O)(=O)c3cccc4cccnc34)CC2)c1 | i | i | i | -9.85* | -10.4 | -1.62 | 115.7* | 0.149*
CCNC(=S)N1CCc2cc(OC)c(OC)cc2C1COc1ccc(F)cc1 (centres undefined) | i | i | i | -8.71* | -10.0 | 0.58 | 102.0* | i
Cc1ccc2nc(-c3ccc(NC(=S)NC4CC(C)(C)NC(C)(C)C4)cc3)sc2c1 | i | 8* | i | -14.5* | -32.2 | -5.09* | 125.0* | 0.148*
Cc1ccc(C(CCN(Cc2ccccc2)C(=O)c2ccco2)c2ccco2)cc1 (centres undefined) | i | i | i | i | -32.7 | 0.33 | · | ·
Cc1cc(CN2CCOCC2)c(O)c(C2(C)CCCCC2)c1 | i | i | i | -9.68* | -6.8 | 0.34 | 108.3* | i
O=C(NCc1ccc2c(c1)OCO2)c1ccc(CSCc2ccc(Cl)cc2)o1 | i | i | i | -8.79* | -8.2 | -0.07 | 96.3* | 0.138*
O=C1CN(C(=O)COC(=O)c2c(F)cccc2Cl)c2ccccc2N1 | · | · | · | i | · | · | · | ·
COc1cccc(/C=C2/Sc3ccc(C(=O)NCCN4CCCCCC4)cc3NC2=O)c1 | i | 7* | i | -10.1* | -34.6 | -0.15 | 111.7* | i
N#C/C(=C\c1ccc(O)cc1)c1nc2ccccc2o1 | i | i | i | -11.1* | -18.2 | -0.26 | 130.0* | 0.123*

Bioassay records from PubChem.
